Data taken from publication PMC11589143 (Nature Communications, 2024).
One block for each substance: values may come before it.

Assays:
[1] = tested on: inactive mutant (H179Y/D181G/H240Y) of Mina53; test: In vitro demethylation, dot blotting, inactive mutant Mina53; type: biochemical; conditions: 2 h at 37 °C, cofactors
[2] = tested on: His-tagged WT Mina53; test: In vitro demethylation, dot blotting, WT Mina53; type: biochemical; conditions: 2 h at 37 °C, cofactors
[3] = biological target: FITC-conjugated H4R3me2a peptide; test: MST
[4] = tested on: WT Mina53; test: LC-MS of in vitro demethylation products, WT Mina53; type: biochemical; conditions: high-resolution MS
How it was run: (§1)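 Reaction mixtures were brought to 0.2% TFA and 2% acetonitrile (final) and desalted on C18 ZipTips (activated in 80% acetonitrile/0.1% TFA, equilibrated in 0.1% TFA). Separation was on an HSS T3 UPLC column with 0.1% formic acid in water versus acetonitrile/0.1% formic acid. Detection used positive-mode ESI TOF MS scanning 400-1500 m/z, and relative peptide abundance was compared.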

[5] = tested on: mutant Mina53 (D329A/D333A); test: Microscale thermophoresis, mutant Mina53; type: binding; conditions: MST; D333A/D329A mutant vs WT; n=3 independent assays
How it was run: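 His-tagged Mina53 was titrated from 3 nM to 0.1 mM against 25 nM FITC-labelled H4R3me2a peptide. Mixtures were incubated 15 min in 30 mM Hepes, 150 mM NaCl, pH 7.5, then loaded into glass capillaries for microscale thermophoresis. KD was fitted from the thermophoresis response.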

[6] = tested on: catalytically inactive mutant Mina53; test: LC-MS of in vitro demethylation products, mutant Mina53; type: biochemical; conditions: high-resolution MS
How it was run: as §1

[7] = biological target: Mina53 (Homo sapiens, UniProt Q8IUF8); test: Formaldehyde release assay; type: biochemical; conditions: AAPT (modified NASH), ex 355 nm / em 470 nm
Chain of Mina53 (Q8IUF8 whole entry): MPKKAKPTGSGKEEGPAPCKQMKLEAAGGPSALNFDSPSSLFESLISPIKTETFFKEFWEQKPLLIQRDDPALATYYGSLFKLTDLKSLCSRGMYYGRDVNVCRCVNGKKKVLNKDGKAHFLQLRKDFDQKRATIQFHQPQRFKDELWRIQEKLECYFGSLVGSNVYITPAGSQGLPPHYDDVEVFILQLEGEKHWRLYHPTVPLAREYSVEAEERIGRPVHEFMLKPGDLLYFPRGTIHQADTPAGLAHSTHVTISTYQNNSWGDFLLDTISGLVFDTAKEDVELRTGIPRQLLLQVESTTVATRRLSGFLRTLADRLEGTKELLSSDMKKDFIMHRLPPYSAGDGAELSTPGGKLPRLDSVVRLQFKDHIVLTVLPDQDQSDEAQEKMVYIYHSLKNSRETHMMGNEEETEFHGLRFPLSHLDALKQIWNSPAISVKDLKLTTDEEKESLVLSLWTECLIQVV
How it was run: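 After the demethylation reaction, samples were TCA-precipitated and 1% Tris buffer was added. An equal volume of AAPT buffer was added to the supernatant and incubated 30 min at room temperature. Formaldehyde was quantified against a standard curve from serial dilutions of 37% formaldehyde. Km and kcat were fitted to the Michaelis-Menten equation.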

[8] = tested on: His-tagged Mina53; test: Pulldown of synthetic H4R3 peptides with purified His-tagged Mina53; type: binding; conditions: H4R3 peptides with different R3 modifications
[9] = tested on: HEK293T nuclear proteins (H4R3me2a interactors); test: Proteome-wide photoaffinity capture, dimethyl labelling, LC-MS; type: binding, Homo sapiens; conditions: |log2 fold change| > 2, P < 0.05; vs peptide without pLeu
How it was run: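 HEK293T cells were lysed in RSB buffer and crude nuclei resuspended in crosslinking buffer (100 mM HEPES, 1.5 mM MgCl2, 150 mM KCl, pH 7.5). Nuclei received 100 µM biotinylated pLeu peptide in the dark, then 365 nm UV on ice. After washing and sonication, proteins were captured on streptavidin and washed stringently. Only proteins quantified in both replicates were kept, with two-tailed unpaired t-test P-values.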

Chain of His-tagged Mina53 (Myc-induced nuclear antigen 53), wild type (Q8IUF8 whole entry): as above

Substance: APATGGV-Kme3-KPHRYRP(Biotin) [H3K36me3]
- Dot-blot signal change with mutant Mina53 [1]: not mutant Mina53
- Dot-blot signal change with WT Mina53 [2]: modestly decreased

Substance: His-tagged Mina53 (Myc-induced nuclear antigen 53), wild type (from UniProt Q8IUF8 1-465) (enzyme)
- Kd [3]: 27.6 µM

Substance: SGR(Me1)GKGGKGLGKGGAKRHRKVGGK(Biotin) [H4R3me1]
- Dot-blot signal change with mutant Mina53 [1]: not mutant Mina53
- Appearance of non-methylated peptide ([4]; H4R3me1 peptide as substrate): modest non-methylated peptide appearance
- Dot-blot signal change with WT Mina53 [2]: drastically decreased

- Binding affinity of mutant Mina53 [5]: drastic loss of binding
- turn-over rate (kcat) [7]: 0.37 ± 0.08 s⁻¹
Substance: SGR(Me2a)GKGGKGLGKGGAKRHRKVGGK(Biotin) [H4R3me2a]
- Dot-blot signal change with mutant Mina53 [1]: not mutant Mina53
- Peptide peak shift (to mono-methylated peptide) ([4]; WT Mina53): 14 Da
- Dot-blot signal change with WT Mina53 [2]: drastically decreased
- Peptide peak shift with mutant Mina53 [6]: not mutant Mina53

Substance: SGR(Me2s)GKGGKGLGKGGAKRHRKVGGK(Biotin) [H4R3me2s]
- Amount of peptide pulled down by Mina53 [8]: in the smallest amount

Substance: pLeuGRme2aGKGGKGLGKGGAKKbio-NH2 [H4R3me2a-pLeu-biotin]
- Enrichment of SND1, SMNDC1 and PRMT1 in pLeu-containing peptide sample [9]: enriched
